Laboratory results reported in ChEMBL document CHEMBL2417469, “Synthesis of novel analogs of 2-pyrazoline obtained from [(7-chloroquinolin-4-yl)amino]chalcones and hydrazine as potential antitumor and antimalarial agents” (Eur J Med Chem, 2013).

How the values were obtained:
Assay type in all cases: functional
[1] = system: SK-MEL-2; test: Cytotoxicity against human SK-MEL-2 cells after 48 hrs by SRB assay; conditions: SK-MEL-2, 48 h
Outline: (§1)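 NCI 60-cell-line screen. Cells preincubated 24 h at 37 °C, 5% CO2; time-zero plates TCA-fixed. Compounds dissolved in DMSO and tested at five concentrations (100, 10, 1.0, 0.1, 0.01 µM) for 48 h continuous exposure. Adherent cells fixed with cold TCA (10% final), then SRB stained; absorbance at 515 nm. GI50, TGI and LC50 calculated from growth relative to time-zero and untreated controls.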

[2] = system: U-251; test: Cytotoxicity against human U251 cells after 48 hrs by SRB assay; conditions: U-251, 48 h
Outline: (§2)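 NCI 60-cell screen. Cells grew 24 h (37 °C, 5% CO2) before compound was added. Compounds were in DMSO and diluted in medium with gentamicin, then tested at five levels (100, 10, 1.0, 0.1, 0.01 µM) with 48 h continuous exposure. Adherent cells were fixed with TCA (10% final) and stained with 0.4% SRB, absorbance read at 515 nm. A time-zero plate was included. LC50 is the concentration giving 50% loss of protein relative to time zero.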

[3] = system: CAKI-1; test: Cytotoxicity against human Caki1 cells after 48 hrs by SRB assay; conditions: CAKI-1, 48 h; outline: as §1
[4] = system: UACC-62; test: Cytotoxicity against human UACC62 cells after 48 hrs by SRB assay; conditions: UACC-62, 48 h; outline: as §2
[5] = system: HCT-116; test: Cytotoxicity against human HCT116 cells after 48 hrs by SRB assay; conditions: HCT-116, 48 h; outline: as §1
[6] = system: MDA-MB-468; test: Cytotoxicity against human MDA-MB-468 cells after 48 hrs by SRB assay; conditions: MDA-MB-468, 48 h; outline: as §1
[7] = system: SK-OV-3; test: Cytotoxicity against human SKOV3 cells after 48 hrs by SRB assay; conditions: SK-OV-3, 48 h; outline: as §1
[8] = system: Malme-3M; test: Cytotoxicity against human MALME-3M cells after 48 hrs by SRB assay; outline: as §1
[9] = system: IGROV-1; test: Cytotoxicity against human IGROV1 cells after 48 hrs by SRB assay; conditions: IGROV-1, 48 h; outline: as §1
[10] = system: SK-MEL-5; test: Cytotoxicity against human SK-MEL-5 cells after 48 hrs by SRB assay; conditions: SK-MEL-5, 48 h; outline: as §1
[11] = system: M14; test: Cytotoxicity against human M14 cells after 48 hrs by SRB assay; conditions: M14, 48 h; outline: as §1
[12] = system: Plasmodium falciparum; test: Antimalarial activity against Plasmodium falciparum NF54 infected in human serum at 20 ug/ml after 48 hrs by fluorometric method
Outline: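 Asynchronous P. falciparum NF54 at 1.5–2% parasitemia, 5% hematocrit in RPMI with 10% human serum, exposed 48 h at 37 °C under 90% N2/5% CO2/5% O2 at the stated concentration; parasite DNA stained with ethidium bromide after proteinase K lysis; viability % = (Flu treated − medium)/(Flu untreated − medium) ×100; triplicate.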

[13] = system: COLO 205; test: Cytotoxicity against human COLO205 cells after 48 hrs by SRB assay; conditions: COLO 205, 48 h; outline: as §1
[14] = system: SN12C; test: Cytotoxicity against human SN12C cells after 48 hrs by SRB assay; outline: as §1
[15] = system: T47D; test: Cytotoxicity against human T47D cells after 48 hrs by SRB assay; outline: as §2
[16] = system: RPMI-8226; test: Cytotoxicity against human RPMI8226 cells after 48 hrs by SRB assay; conditions: RPMI-8226, 48 h; outline: as §1
[17] = system: A549; test: Cytotoxicity against human A549/ATCC cells after 48 hrs by SRB assay; conditions: A549, 48 h; outline: as §1
[18] = system: NCI-H522; test: Cytotoxicity against human NCI-H522 cells after 48 hrs by SRB assay; conditions: NCI-H522, 48 h; outline: as §1
[19] = system: NCI/ADR-RES; test: Cytotoxicity against human NCI/ADR-RES cells after 48 hrs by SRB assay; outline: as §1
[20] = system: SF-539; test: Cytotoxicity against human SF539 cells after 48 hrs by SRB assay; conditions: SF-539, 48 h; outline: as §1
[21] = system: HCC 2998; test: Cytotoxicity against human HCC2998 cells after 48 hrs by SRB assay; conditions: HCC 2998, 48 h; outline: as §1
[22] = system: BT-549; test: Cytotoxicity against human BT549 cells after 48 hrs by SRB assay; conditions: BT-549, 48 h; outline: as §1
[23] = system: SF-268; test: Cytotoxicity against human SF268 cells after 48 hrs by SRB assay; conditions: SF-268, 48 h; outline: as §1
[24] = system: SF-295; test: Cytotoxicity against human SF295 cells after 48 hrs by SRB assay; conditions: SF-295, 48 h; outline: as §1
[25] = system: NCI-H226; test: Cytotoxicity against human NCI-H226 cells after 48 hrs by SRB assay; conditions: NCI-H226, 48 h; outline: as §1
[26] = system: HT-29; test: Cytotoxicity against human HT-29 cells after 48 hrs by SRB assay; conditions: HT-29, 48 h; outline: as §1
[27] = system: NCI-H460; test: Cytotoxicity against human NCI-H460 cells after 48 hrs by SRB assay; conditions: NCI-H460, 48 h; outline: as §1
[28] = system: MDA-MB-435; test: Cytotoxicity against human MDA-MB-435 cells after 48 hrs by SRB assay; conditions: MDA-MB-435, 48 h; outline: as §1
[29] = system: SR; test: Cytotoxicity against human SR cells after 48 hrs by SRB assay; outline: as §2
[30] = system: LOX IMVI; test: Cytotoxicity against human LOXIMVI cells after 48 hrs by SRB assay; outline: as §1
[31] = system: HCT-15; test: Cytotoxicity against human HCT15 cells after 48 hrs by SRB assay; conditions: HCT-15, 48 h; outline: as §1
[32] = system: RXF 393; test: Cytotoxicity against human RXF393 cells after 48 hrs by SRB assay; conditions: RXF 393, 48 h; outline: as §1
[33] = system: KM12; test: Cytotoxicity against human KM12 cells after 48 hrs by SRB assay; conditions: KM12, 48 h; outline: as §1
[34] = system: OVCAR-8; test: Cytotoxicity against human OVCAR8 cells after 48 hrs by SRB assay; conditions: OVCAR-8, 48 h; outline: as §1
[35] = read-out: LC50 (the source's name)

O=CN1N=C(c2cccc(Nc3ccnc4cc(Cl)ccc34)c2)CC1c1ccc(Cl)cc1 (configuration not stated) gave a GI50 [1] of 2050 nM, an LC50 [1] greater than 100000 nM and a GI50 [2] of 1290 nM. The CC50 [2, 35] was greater than 100000 nM, the GI50 [3] was 950 nM and the LC50 [3] was greater than 100000 nM. For the same compound, the GI50 [4] was 1630 nM, the CC50 [4, 35] was greater than 100000 nM and the GI50 [5] was 600 nM. For the same compound, the LC50 [5] was greater than 100000 nM, the GI50 [6] was 420 nM and the LC50 [6] was greater than 100000 nM. The GI50 [7] was 3480 nM, the LC50 (concentration killing 50% of cells) [7] was greater than 100000 nM and the GI50 [8] was 1630 nM. It also gave an LC50 [8] greater than 100000 nM, a GI50 [9] of 760 nM and an LC50 (concentration killing 50% of cells relative to time zero) [9] greater than 100000 nM. For the same compound, the GI50 [10] was 1860 nM, the LC50 (concentration killing 50% of cells present at time zero) [10] was greater than 100000 nM and the GI50 [11] was 1040 nM. It also gave a CC50 [11, 35] greater than 100000 nM, an inhibition at 20 µg/mL [12] of 7% and a GI50 [13] of 1390 nM. For the same compound, the LC50 [13] was greater than 100000 nM, the GI50 [14] was 3860 nM and the LC50 (50% net cell kill relative to time zero) [14] was greater than 100000 nM. The GI50 [15] was 2630 nM, the LC50 (concentration giving 50% cell kill relative to time zero) [15] was greater than 100000 nM and the GI50 [16] was 2450 nM. The LC50 (concentration killing 50% of cells) [16] was greater than 100000 nM, the GI50 [17] was 940 nM and the CC50 [17, 35] was greater than 100000 nM. For the same compound, the GI50 [18] was 800 nM, the CC50 [18, 35] was greater than 100000 nM and the GI50 [19] was 760 nM. For the same compound, the CC50 [19, 35] was greater than 100000 nM, the GI50 [20] was 3780 nM and the CC50 [20, 35] was greater than 100000 nM. The GI50 [21] was 3360 nM, the LC50 [21] was greater than 100000 nM and the GI50 [22] was 1360 nM. The LC50 (50% net cell kill vs time zero) [22] was greater than 100000 nM, the GI50 [23] was 4370 nM and the LC50 [23] was greater than 100000 nM. The GI50 [24] was 1060 nM, the LC50 [24] was greater than 100000 nM and the GI50 [25] was greater than 100000 nM. It also gave an LC50 (50% lethal concentration) [25] greater than 100000 nM, a GI50 [26] of 480 nM and an LC50 [26] greater than 100000 nM. For the same compound, the GI50 [27] was 790 nM, the LC50 [27] was greater than 100000 nM and the GI50 [28] was 290 nM. The LC50 [28] was greater than 100000 nM, the GI50 [29] was 370 nM and the LC50 [29] was greater than 100000 nM. For the same compound, the GI50 [30] was 1560 nM, the LC50 [30] was 50400 nM and the GI50 [31] was 900 nM. The LC50 (concentration killing 50% of cells relative to time zero) [31] was greater than 100000 nM, the GI50 [32] was 3080 nM and the LC50 (concentration killing 50% of cells) [32] was greater than 100000 nM. For the same compound, the GI50 [33] was 590 nM, the LC50 (concentration killing 50% of cells) [33] was greater than 100000 nM and the GI50 [34] was 3800 nM. The LC50 (50% net cell kill) [34] was greater than 100000 nM.
